Bioassay records as filed in PubChem BioAssay.
IMP-1 inhibitor = IMP-1 metallo-beta-lactamase inhibitors, primary screen, biochemical, epi-absorbance readout, Pseudomonas aeruginosa enzyme; metallo-beta-lactamase IMP-1 (Pseudomonas aeruginosa); purified IMP-1, nitrocefin hydrolysis, epi-absorbance fluorescence; inhibition, % at 5.6 µM; hit rate 0.45% among 290,000;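 active = inhibition above the mean plus 3 SD of all compounds in the same screening run, cut at about 4.5% in these data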;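 also: 0% = IMP-1 with DMSO and 100% = DMSO wells lacking enzyme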
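System – purified recombinant IMP-1 beta-lactamase · Input – IMP-1 dispensed at 0.2 nM · Timing – 15 min preincubation plus 25 min reaction at 25 °C · Signal – Epi-absorbance fluorescence, 480 nm excitation, 530 nm emission · Measure – percent IMP-1 inhibition derived from blank-referenced optical density · Controls – Enzyme-plus-DMSO low control, enzyme-free DMSO high control · Replication – singlicate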
VIM-2 inh = VIM-2 metallo-beta-lactamase inhibitors, primary screen, biochemical, epi-absorbance readout, Pseudomonas aeruginosa enzyme | inhibition, % at 5.6 µM | hit rate 0.89% among 290,000 | purified VIM-2, nitrocefin hydrolysis, epi-absorbance fluorescence | AID 1527, 2009;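 active = inhibition above the mean of all tested compounds plus 3 SD, cutoff set per screening run, cut at about 7.5% in these data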;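 also: red hydrolysis product quenches plate fluorescence so inhibitors raise well fluorescence; 0% = enzyme with DMSO and 100% = DMSO without enzyme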
M18AAP inhibitor = PfM18AAP inhibitors, malaria aminopeptidase, primary screen, biochemical, QFRET, recombinant enzyme; M18 aspartyl aminopeptidase (Plasmodium falciparum 3D7); H-Glu-NHMec fluorogenic cleavage; inhibition, % at 7.35 µM; hit rate 1.2% among 290,000;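 active = inhibition above the campaign mean inhibition over all tested compounds plus 3 SD, cut at about 28% in these data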;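 also: 0% = plate median of test compound wells and 100% = 2 mM ZnCl2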
CTSL1 counter = Fasciola hepatica cathepsin L1 inhibitors, primary screen, counter-screen for PFM18AAP inhibitor project, biochemical, QFRET, fluorogenic peptide substrate. recombinant F. hepatica cathepsin L1, Z-Leu-Arg-MCA fluorescence. inhibition, % at 5.96 µM. hit rate 0.49% among 300,000;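 active = inhibition above the mean of all tested compounds plus 3 SD, set per screening campaign, cut at about 17% in these data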;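 also: 0% = plate median of test compound wells and 100% = 1 µM Z-Phe-Ala-diazomethylketone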
Starred values were filed as active, the others as inactive; / = not tested or not shown. Compounds with a hit are over-represented: about 2.7% of the library has one in this group of screens.

SMILES | IMP-1 inhibitor | VIM-2 inh | M18AAP inhibitor | CTSL1 counter
c1cncc(Nc2nc(-c3cccs3)cs2)c1 | -1 | 1 | 30* | 3
Cc1ccc(S(=O)(=O)Nc2ccc3c(c2)c2c(n3S(=O)(=O)c3ccc(C)cc3)CCCC2=O)cc1 | -2 | -1 | -8 | 1
CC(=O)Oc1ccc(C(=O)Nc2ccc(C3(C#N)CCCC3)cc2)cc1 | 12* | 0 | 4 | -9
COCCN(C(=O)COC(=O)Cc1ccc(Cl)cc1Cl)c1c(N)n(Cc2ccccc2)c(=O)[nH]c1=O | / | / | / | 0
CCSc1nnc(NC(=O)CSc2nnc(CNC(=O)c3cc(OC)c(OC)c(OC)c3)o2)s1 | -4 | -1 | 23 | 1
Cc1cccc(N(CC(=O)NC2CCCCC2)C(=O)CCC(=O)Nc2nccs2)c1 | -1 | -2 | -7 | 0
CN(C)c1ccc(/C=C/c2cc[n+]([O-])cc2)cc1 | 6.4* | 2 | 6 | 4
CCc1ccc(N2CC(C(=O)OCC(=O)NNC(=O)c3ccccc3)CC2=O)cc1 (stereo not given) | / | / | / | -6
N#CCc1nnc2n1-c1ccccc1CCC2 | 12* | -2 | 2 | -2
COc1cccc(/C=N/NC(N)=S)c1OCc1cccc(Cl)c1 | -3 | -4 | 7 | 17*
COc1cc(/C=C2/C(=O)c3cccc([N+](=O)[O-])c3C2=O)c(Br)cc1O | 1 | 1 | 30* | -3
CN(C(=O)c1cc([N+](=O)[O-])ccc1N1CCCC1)C1CCCCC1 | -4 | -2 | 10 | 22*
O=C1NC(C(=O)O)=CC(c2ccc([N+](=O)[O-])cc2)N1 (stereo not given) | -2 | -2 | 12 | 2
O=C1CC(c2ccc(F)c(Br)c2)C2=C(CCCC2=O)N1 (stereo not given) | -4 | -6 | -2 | 2
Cc1ccc(C)c(OCCCC(=O)Nc2ccc(N3CCOCC3)cc2)c1 | 6.3* | -4 | 17 | /
Cc1c(N2C(=O)c3ccccc3C2=O)c(=O)n(-c2ccccc2)n1C | -2 | -2 | -2 | 1
CCOC(=O)C1CCCN(S(=O)(=O)c2ccc(-c3cc(C)no3)s2)C1 (stereo not given) | 1 | -1 | -5 | 1
COc1ccccc1OCCNC(=O)c1ccc(C)o1 | / | / | / | 2
CC(C)(C)c1ccc(C(=O)N2CCN(CCNC(=O)C(=O)NCc3ccccc3)CC2)cc1 | -3 | -2 | 1 | -1
O=C(CCl)Nc1ccccc1Sc1ccc(Cl)cc1 | -4 | -2 | 7 | 21*
FCCCOc1ccc(-c2ccnc(-c3ccccc3)n2)cc1 | 5.1* | 1 | 1 | 7
COc1ccc(C(=O)NNC(=S)NC(=O)c2ccc(OC)cc2)cc1 | 1 | -1 | -2 | -1
CCN1CCN(C(=S)Nc2ccc(Cl)c(Cl)c2)CC1 | -1 | -2 | 0 | -4
CCN1CCN(Cc2ccc(NC(=O)c3ccc(C)c(NC(=O)c4cccc(-c5cn[nH]c(=O)c5)c4)c3)cc2C(F)(F)F)CC1 | 9.3* | -2 | -6 | -2
CC(Cc1cccnc1)NC(=O)c1ccccc1OC1CCN(S(C)(=O)=O)CC1 (stereo not given) | -1 | -2 | -4 | -12
SMILES | IMP-1 inhibitor | VIM-2 inh | M18AAP inhibitor | CTSL1 counter
O=C(O)CCC1c2cc3c4cc2OC2Oc5cc6c(cc51)C(CCC(=O)O)c1cc5c7cc1OC(O6)c1cc6cc(c1)Oc1cc(cc(C(=O)O)c1)Oc1cc8cc(c1)C(Oc1cc(c(cc1C5CCC(=O)O)C3CCC(=O)O)OC(O4)c1cc(cc(c1)Oc1cc(cc(C(=O)O)c1)O8)Oc1cc(cc(C(=O)O)c1)Oc1cc(cc2c1)Oc1cc(cc(C(=O)O)c1)O6)O7 (stereo not given) | / | / | / | 22*
COc1cccc2cc(C(N)=O)/c(=N/NC(=O)COc3ccc(Cl)cc3)oc12 | -2 | 0 | -8 | 1
CCCc1c(C(=O)N/N=C/c2ccc(OCc3ccccc3)c(OC)c2)nnn1-c1nonc1N | -4 | -3 | 5 | 17*
COc1ccc(COC(=O)NNC(=O)c2ccccc2Cl)cc1 | -1 | -4 | 4 | 52*
OC[C@H]1O[C@@H](Oc2cc(O)cc(/C=C/c3ccc(O)cc3)c2)[C@H](O)[C@@H](O)[C@@H]1O | -2 | -4 | 40* | 1
COCCCn1c(-c2ccccc2Cl)n[nH]c1=S | -1 | 10* | 18 | -2
CCN(CC)c1ccc(/C=N/N=C(N)N)c(O)c1 | -4 | -2 | 29* | 0
O=C1Nc2ccccc2C1(O)C/C(=N/O)c1ccccc1 (stereo not given) | -3 | -4 | -4 | -1
O=P(O)(O)c1ccccc1OCCOCCOc1ccccc1P(=O)(O)O | -3 | 23* | -13 | 4
NC(=O)c1c(NC(=O)CN2C(=O)NC(Cc3ccccc3)C2=O)sc2c1CCC2 (stereo not given) | -1 | -3 | -13 | 6
Cc1cc(=O)oc2cc(OC(C)C(=O)NCCCN3CCCC3=O)c(Cl)cc12 (stereo not given) | -4 | -3 | -3 | -5
CCC(=O)N1N=C(c2ccc(NS(C)(=O)=O)cc2)CC1c1ccc(N(C)C)cc1 (stereo not given) | 0 | -1 | 9 | 5
O=C(CN1C(=O)c2cccc3cccc1c23)NC1CCCC1 | -1 | 3 | -8 | 2
CCn1cc(C(=O)NC(C)C)c(=O)c2cc(F)c(N3CCN(C(=O)c4ccco4)CC3)cc21 | -5 | -1 | 1 | 6
COc1ccccc1-c1cn(-c2ccccc2)c(=S)[nH]1 | 0 | -5 | 13 | -3
CCc1cccc2c(C(=O)CCl)c[nH]c12 | -2 | -1 | -6 | 35*
COCCCNC(=S)NNC(=O)Cn1nc(C)c(Br)c1C | -1 | 2 | 30* | -3
CC(=O)N1CCc2cc(S(=O)(=O)CCC(=O)NCc3ccc4c(c3)OCO4)ccc21 | -2 | -1 | 2 | 18*
CC(Oc1cc2oc(=O)c3c(c2cc1Cl)CCC3)C(=O)NCc1cccnc1 (stereo not given) | -3 | 11* | 3 | -3
CCOCCCn1c(=N)c(C(=O)NCCN2CCOCC2)cc2c(=O)n3cccc(C)c3nc21 | -2 | 1 | -5 | 0
COC(=O)CCC(=O)c1ccn(S(=O)(=O)c2ccccc2)c1 | -5 | -3 | -2 | -2
C=CCn1c(SCC(C)=O)nc2sc3c(c2c1=O)CCC3 | -1 | 6 | -12 | 7
Cc1ccc2nc(NC(=O)C(NS(=O)(=O)c3cccc4nsnc34)C(C)C)sc2c1 (stereo not given) | -1 | 1 | -11 | 4
CCCn1nc(C(=O)NNC(=O)Cc2ccc(S(=O)(=O)N3CCOCC3)s2)c2ccccc2c1=O | / | / | / | -5
CC(=O)N1c2ccccc2C2(O)N=C(C)SC12 (stereo not given) | -4 | 0 | 42* | -1
CC(C)C[C@H](NC(=O)C1CC(=O)N(c2ccc3c(c2)OCO3)C1)C(=O)NCc1ccco1 (stereo not given in full) | -2 | -2 | 24 | 27*
Cc1cc(Cl)c(S(=O)(=O)N2CCN(c3ccccn3)CC2)cc1OCC(=O)NC1CCCCC1 | -4 | -2 | 3 | 3
CCCCCCC(=O)Nc1nc(C)c(-c2csc(Nc3cc(Cl)ccc3C)n2)s1 | 19* | -3 | -4 | 2
